Experiments:
B16 = assay: Inhibition B16 melanoma cell monolayer proliferation; type: functional, cell-based; conditions: Mus musculus
Outline: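 Mouse B16 melanoma cells grown as monolayers with continuous 72-h exposure to compound. IC50 is the concentration that inhibits proliferation by 50%.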

Tubulin alpha chain = Tubulin alpha chain (Sus scrofa, UniProt P02550); assay: Displacement of 5.8 uM [3H]-oncodazole from homogeneous tubulin.
Outline: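 Equilibrium binding to soluble, homogeneous tubulin, measured by displacement of 5.8 μM [³H]oncodazole. IC50 (μM) is the concentration that displaces the label, given as mean ± SEM.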

Mus musculus [1] = assay: In vivo Maximum tolerated dose in syngeneic B6D2F1 female mice bearing ip implanted P388 leukemia.; type: functional
Outline: (§1)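 Female B6D2F1 mice given ip implants of 10⁶ P388 leukemia cells. Drug given ip on days 1-5 after implantation at 320-20 mg/kg per day; maximally tolerated dose reported in mg/kg per day. Percent increase in lifespan taken at that dose from median survival time versus untreated controls. Under 25% increase counts as negative.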

Mus musculus [2] = assay: In vivo percent increase in life span at Maximum tolerated dose in syngeneic B6D2F1 female mice bearing ip implanted P388 leukemia; Negative; type: functional; outline: as §1
Mus musculus [3] = assay: In vivo percent increase in life span at Maximum tolerated dose in syngeneic B6D2F1 female mice bearing ip implanted P388 leukemia.; type: functional; outline: as §1
Mus musculus [4] = assay: Compound was tested in vivo for percent increase in life span at Maximum tolerated dose in syngeneic B6D2F1 female mice bearing intraperitoneally implanted P388 leukemia (exp 2); type: functional; outline: as §1

Tubulin alpha chain, sequence (P02550 whole entry, looked up): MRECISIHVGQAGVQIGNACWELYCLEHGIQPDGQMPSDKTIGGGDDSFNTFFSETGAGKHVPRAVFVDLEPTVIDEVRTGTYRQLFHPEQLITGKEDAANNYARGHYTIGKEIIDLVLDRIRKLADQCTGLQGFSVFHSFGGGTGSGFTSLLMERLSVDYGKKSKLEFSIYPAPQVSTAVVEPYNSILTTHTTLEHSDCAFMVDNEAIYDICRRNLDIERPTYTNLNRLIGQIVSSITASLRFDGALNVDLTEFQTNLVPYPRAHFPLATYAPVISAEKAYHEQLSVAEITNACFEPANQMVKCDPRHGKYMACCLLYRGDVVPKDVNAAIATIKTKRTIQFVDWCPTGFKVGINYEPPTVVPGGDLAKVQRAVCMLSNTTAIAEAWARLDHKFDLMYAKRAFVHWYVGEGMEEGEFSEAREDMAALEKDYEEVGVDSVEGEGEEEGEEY

Compound | IC50 (B16) [µM] | IC50 (Tubulin alpha chain) [µM] | MTD (Mus musculus [1]) [mg/kg] | ILS (Mus musculus [2]) [%] | ILS (Mus musculus [3]) [%] | ILS (Mus musculus [4]) [%]
COC(=O)Nc1nc2cc(C(=O)c3cc(CO)cs3)ccc2[nH]1 | 1.8 | 22 | – | – | – | –
COC(=O)Nc1nc2cc(C(=O)c3cc(CC(=O)O)cs3)ccc2[nH]1 | 2 | 442 | 80 | <25 | – | –
CCCOC(=O)Nc1nc2cc(C(=O)c3cccs3)ccc2[nH]1 | 0.5 | – | >320 | <25 | – | –
COC(=O)Nc1nc2cc(C(=O)c3cccs3)ccc2n1C | 20 | – | 160 | <25 | – | –
COC(=O)Nc1nc2cc(C(=O)c3ccc(C)s3)ccc2[nH]1 | 10 | – | 160 | <25 | – | –
COC(=O)Nc1nc2cc(C(=O)c3cccs3)ccc2n1CCN | 30 | – | 80 | <25 | – | –
COC(=O)Nc1nc2ccc(C(=O)c3cc(C([N+]#N)C(F)(F)F)cs3)cc2[nH]1 (centres undefined) | 0.14 | 8.3 | – | – | – | –
COC(=O)Nc1nc2cc(C(=O)c3cc(C)cs3)ccc2[nH]1 | 0.1 | 17.6 | 80 | – | 95 | –
COC(=O)Nc1nc2cc(C(=O)c3cccs3)c(C)cc2[nH]1 | 8 | – | >320 | <25 | – | –
COC(=O)N(C)c1nc2cc(C(=O)c3cccs3)ccc2[nH]1 | 50 | – | 40 | <25 | – | –
COC(=O)Nc1nc2cc(C(=O)c3cc(CC#N)cs3)ccc2[nH]1 | 0.02 | 2.9 | 160 | – | 80 | 80
COC(=O)Nc1nc2cc(C(=O)c3cc(CNC(=O)OC(C)(C)C)cs3)ccc2[nH]1 | 0.5 | 23.3 | 160 | <25 | – | –
COC(=O)Nc1nc2cc(C(=O)c3cc(CC(=O)OC(C)(C)C)cs3)ccc2[nH]1 | 0.07 | 7.5 | 160 | – | 105 | –
COC(=O)Nc1nc2ccc(C(=O)c3cc(COC(=O)c4ccccc4)cs3)cc2[nH]1 | – | 1.95 | – | – | – | –
COC(=O)Nc1nc2cc(C(=O)c3cc(C(=O)C(F)(F)F)cs3)ccc2[nH]1 | 0.14 | 16 | – | – | – | –
COC(=O)Nc1nc2cc(C(=O)c3cccs3)ccc2n1CCCCN | 30 | – | 80 | <25 | – | –
CCOC(=O)Cc1csc(C(=O)c2ccc3[nH]c(NC(=O)OC)nc3c2)c1 | 0.02 | 0.88 | 80 | – | 55 | 55
COC(=O)Nc1nc2cc(C(=O)c3cccs3)ccc2n1CCNC(=O)OCc1ccccc1 | 20 | – | – | – | – | –
COC(=O)Nc1nc2c(C)c(C(=O)c3cccs3)ccc2[nH]1 | 4 | 106 | 40 | <25 | – | –
CCOC(=O)Nc1nc2cc(C(=O)c3cccs3)ccc2[nH]1 | 0.2 | – | 160 | <25 | – | –
COC(=O)Nc1nc2cc(C(=O)c3cc(CC(=O)NCCN)cs3)ccc2[nH]1 | > 70 | – | 80 | <25 | – | –
COC(=O)Nc1nc2cc(C(=O)c3cc(CN)cs3)ccc2[nH]1 | 2 | 120 | 20 | <25 | – | –
COC(=O)Cc1csc(C(=O)c2ccc3[nH]c(NC(=O)OC)nc3c2)c1 | 0.04 | 5 | 30 | – | 65 | –
COC(=O)Nc1nc2c(C)cc(C(=O)c3cccs3)cc2[nH]1 | 0.06 | 0.86 | 30 | – | 45 | 50
CC(C)OC(=O)Nc1nc2cc(C(=O)c3cccs3)ccc2[nH]1 | 0.2 | 14 | 320 | – | 45 | 30
COC(=O)Nc1nc2cc(C(=O)c3cc(CC(=O)OCc4ccccc4)cs3)ccc2[nH]1 | – | 5.2 | – | – | – | –
COC(=O)Nc1nc2cc(C(=O)c3sccc3C)ccc2[nH]1 | 2 | – | >320 | <25 | – | –
COC(=O)Nc1nc2cc(C(=O)c3cccs3)ccc2[nH]1 [NOCODAZOLE] | 0.1 | 5.7 | 80 | – | 75 | –
COC(=O)Nc1nc2ccc(C(=O)c3cccs3)cc2n1C [NOCODOZOLE] | 40 | – | >320 | <25 | – | –
